Measurements gathered from unrelated publications.
Organism: Staphylococcus aureus
Effect on: microbial growth

Compound | method | strain | time | notes | MIC
CC(C)Oc1c(NC(=O)c2ccc(NC(=O)[C@H](CC(N)=O)NC(=O)c3ccc(NC(=O)c4ccc(NC(N)=O)cc4)cc3)cc2)ccc(C(=O)Nc2ccc(C(=O)O)cc2)c1O | – | ATCC29213 | – | – | 64 µg/mL
COc1ccc2c(c1)CCc1c(C(=O)NCCc3nc4cc(C)ccc4[nH]3)n[nH]c1-2 | – | – | – | – | > 128 µg/mL
Cc1cc(Nc2ncnc3ccc(NC4=NC(C)(C)CO4)cc23)ccc1Oc1ccn2ncnc2c1 | – | NCTC8325 | – | – | > 30 µM
CN(C)c1ccc(-c2nc3ccccc3[nH]2)cc1 | broth dilution | ATCC29213 MSSA | – | – | 64 µg/mL
O=C(O)CN1C(=O)/C(=C/c2c3ccccc3c(-c3ccc(N(c4ccccc4)c4ccccc4)cc3)c3ccccc23)SC1=S | broth dilution | ATCC25923 | – | – | > 1000 µg/mL
C=CCn1c(-c2ccc([N+](=O)[O-])cc2)nc2ccc(C)cc21 | broth dilution | ATCC29213 MSSA | – | – | 32 µg/mL
C/C=C(\C)c1cc(O)c(C)c(OC(=O)c2c(C)cc(O)c(Cl)c2O)c1 | broth dilution | CCARM3090 | – | – | 8 µg/mL
O=C(O)c1cn(C2CC2)c2cc(N3CCNCC3)c(F)cc2c1=O | broth dilution | ATCC11632 | 18 h | – | < 5 µg/mL
CN[C@H](CC(C)C)C(=O)N[C@H]1C(=O)N[C@@H](CC(N)=O)C(=O)N[C@H]2C(=O)N[C@H]3C(=O)N[C@H](C(=O)N[C@H](C(=O)O)c4cc(O)cc(O)c4-c4cc3ccc4O)[C@H](O)c3ccc(c(Cl)c3)Oc3cc2cc(c3O[C@@H]2O[C@H](CO)[C@@H](O)[C@H](O)[C@H]2O[C@H]2C[C@](C)(N)[C@H](O)[C@H](C)O2)Oc2ccc(cc2Cl)[C@H]1O | broth dilution | MRSA | – | – | 0.5 µg/mL
CNC(=O)c1nn(C)c2c1C(C)(C)Cc1cnc(Nc3ccc(N4CCN(C)CC4)cc3)nc1-2 | – | NCTC8325 | – | – | > 30 µM
Nc1c(C(=O)Nc2ccc(C3=NCCN3)cc2)cccc1C(=O)Nc1ccc(C2=NCCN2)cc1 | – | – | – | – | > 64 µg/mL
CN(C)[C@@H]1C(O)=C(C(N)=O)C(=O)[C@@]2(O)C(O)=C3C(=O)c4c(O)cccc4[C@@](C)(O)[C@H]3C[C@@H]12 | – | 156 | – | clinical isolate | 0.15 µM
FC(F)c1nc2ccccc2n1-c1nc(N2CCOCC2)nc(N2CCOCC2)n1 | – | NCTC8325 | – | – | > 30 µM
COc1c(C)c(OCc2ccccc2)c(C)c(O)c1C(=O)/C=C/c1ccccc1 | broth dilution | ATCC25923 | – | – | 5000 µg/mL
COc1cccc(NCc2ccc(Oc3ccccn3)cc2)c1 | – | – | – | – | 1.6 µg/mL
CC(C)Oc1c(NC(=O)c2ccc(NC(=O)[C@H](CC(N)=O)NC(=O)c3ccc(NC(=O)c4ccc(C#N)c(Cl)c4)cc3)cc2)ccc(C(=O)Nc2ccc(C(=O)O)cc2)c1O | – | ATCC29213 | – | – | < 0.03 µg/mL
CNC(=O)c1ccc(NC(=O)Nc2ccc(Cl)c(C(F)(F)F)c2)cc1 | – | NCTC8325 | 24 h | – | 30 µM
O=C(O)c1cn(C2CC2)c2cc(N3CCNCC3)c(F)cc2c1=O | broth dilution | ATCC6538 | – | – | 0.24 µg/mL
Clc1ccc(NCc2ccc(Oc3ccccn3)cc2)cc1 | – | – | – | – | > 3.1 µg/mL
CNC(=O)CN1CCC(Oc2cc3c(Nc4cccc(Cl)c4F)ncnc3cc2OC)CC1 | – | NCTC8325 | – | – | > 30 µM

Compound | method | strain | time | notes | MIC
CO[C@@H](C(N)=O)[C@H](NC(=O)c1ccc(NC(=O)c2ccc(C#N)cc2)cc1)C(=O)Nc1ccc(C(=O)Nc2ccc(C(=O)Nc3ccc(C(=O)O)cc3)c(O)c2OC(C)C)cc1 | – | ATCC29213 | – | – | < 0.03 µg/mL
COc1ncc(-c2ccc3nccc(-c4ccnnc4)c3c2)cc1NS(=O)(=O)c1ccc(F)cc1F | – | NCTC8325 | – | – | > 30 µM
C[n+]1c(/C=C/c2c[nH]c3ccccc23)cc(/C=C2\Sc3ccccc3N2CCCN2CCOCC2)c2ccccc21.[I-] | broth dilution | ATCCBAA44 | – | – | 8 µg/mL
Cc1cc(C)cc(NC(=O)CN(C)S(=O)(=O)c2ccc3[nH]c4c(c3c2)CCCC4)c1 | – | – | – | – | > 128 µg/mL
CC(C)Oc1c(NC(=O)c2ccc(NC(=O)[C@H](CC(N)=O)NC(=O)c3ccc(NC(=O)C(C)Oc4ccc(C#N)cc4)cc3)cc2)ccc(C(=O)Nc2ccc(C(=O)O)cc2)c1O (stereo partly shown) | – | ATCC29213 | – | – | > 64 µg/mL
Cc1c(CN(C)C(=O)/C=C/c2cnc3c(c2)CC(NC(=O)OC(C)(C)C)C(=O)N3)oc2ccccc12 (stereo not shown) | broth dilution | ATCC29213 | – | – | 0.016 µg/mL
CCCCCCC#Cc1cncc(-c2nnc(SCc3ccc([N+](=O)[O-])cc3)n2C)c1 | – | MRSA | – | drug-resistant strain | ≥ 20 µg/mL
CO[C@H]1[C@H](O[C@H]([C@H]2O[C@@H](n3ccc(=O)[nH]c3=O)[C@H](O)[C@@H]2O)[C@H](NCCCNC(=O)[C@H](CC(C)C)NC(=O)[C@@H](NC(=O)N[C@H](C(=O)O)C(C)C)[C@@H]2CCNC(=N)N2)C(=O)O)O[C@H](CN)[C@H]1O | – | NEWMAN | – | – | > 80 µg/mL
O=C1NC(=S)S/C1=C\c1c2ccccc2c(-c2ccc(N(c3ccccc3)c3ccccc3)cc2)c2ccccc12 | broth dilution | ATCC43300 | – | – | > 1000 µg/mL
CC(C)Oc1c(NC(=O)c2ccc(NC(=O)[C@H](CC(N)=O)NC(=O)c3ccc(NC(=O)c4ccc(C#N)cc4)cc3)cc2)ccc(C(=O)Nc2ccncc2)c1O | – | ATCC29213 | – | – | > 64 µg/mL
O=C(CCCCCCCC[P+](c1ccccc1)(c1ccccc1)c1ccccc1)Nc1ccc(O)c(O)c1.[Br-] | broth dilution | ATCC43300 MRSA | 18 h | – | > 32 µg/mL
CC1(C)S[C@@H]2[C@H](NC(=O)[C@H](N)c3ccccc3)C(=O)N2[C@H]1C(=O)O | broth dilution | ATCCBAA44 | – | – | 16 µg/mL
C/C=C(\C)c1cc(OC(=O)c2c(O)c(C)c(O)c(Cl)c2/C(C)=C/C)c(C)c(O)c1C(=O)O | broth dilution | 16339 | – | – | 64 µg/mL
CC(C)(O/N=C(\C(=O)N[C@@H]1C(=O)N2C(C(=O)[O-])=C(C[n+]3ccccc3)CS[C@H]12)c1csc(N)n1)C(=O)O | broth dilution | MRSA | 18 h | clinical isolate | 64 µg/mL
C[C@@H](O)[C@H]1C(=O)N2C(C(=O)O)=C(S[C@@H]3CN[C@H](C(=O)N(C)C)C3)[C@H](C)[C@H]12 | – | MRSA | – | – | 32 µg/mL
CC[C@H]1OC(=O)[C@H](C)[C@@H](O[C@H]2C[C@@](C)(OC)[C@@H](O)[C@H](C)O2)[C@H](C)[C@@H](O[C@@H]2O[C@H](C)C[C@H](N(C)C)[C@H]2O)[C@](C)(O)C[C@@H](C)C(=O)[C@H](C)[C@@H](O)[C@]1(C)O | broth dilution | 25923 | – | – | 0.59 µM
O=C1NC(=S)N/C1=C\c1ccc(-c2ccc(N(c3ccccc3)c3ccccc3)cc2)c2ccccc12 | broth dilution | ATCC6538 | – | – | > 1000 µg/mL
Fc1cc(-c2cccc3ncc(-c4cnn(C5CCNCC5)c4)nc23)cc(F)c1CN1CCOCC1 | – | NCTC8325 | – | – | > 30 µM
CC(C)COc1c(NC(=O)c2ccc(NC(=O)[C@H](CC(N)=O)NC(=O)c3ccc(NC(=O)c4ccc(C#N)cc4)cc3)cc2)ccc(C(=O)Nc2ccc(C(=O)O)cc2)c1O | – | ATCC29213 | – | – | 0.25 µg/mL
Cc1nc(O)n2ncc(Cl)c2n1 | – | – | – | – | > 128 µg/mL

Compound | method | strain | time | notes | MIC
CC(=O)NC[C@H]1CN(c2ccc(N3CCOCC3)c(F)c2)C(=O)O1 | broth dilution | MRSA NRS123 USA400 | – | drug-resistant strain | 2 µg/mL
Cc1ccc2nc(-c3ccc(Cl)cc3Cl)[nH]c2c1 | broth dilution | ATCC29213 MSSA | – | – | 64 µg/mL
CCCC(=O)Oc1c(C)c(O)c(C(=O)/C=C/c2ccccc2)c(OC)c1C | broth dilution | ATCC25923 | – | – | > 5000 µg/mL
O=C1NN=C(N=Cc2ccccc2O)C1=NNn1c(-c2ccccc2)nc2ccccc2c1=O | broth dilution | – | 24 h | – | 111 µM
Cc1ccc2nc(-c3ccc(Cl)c(Cl)c3)n(Cc3ccccc3)c2c1 | broth dilution | ATCC29213 MSSA | – | – | 32 µg/mL
CC1=NN(CNc2ccccc2[N+](=O)[O-])C(=O)C1=NNn1c(-c2ccccc2)nc2ccccc2c1=O | broth dilution | – | 24 h | – | 50.4 µM
Cn1cnc2c(F)c(Nc3ccc(Br)cc3Cl)c(C(=O)NOCCO)cc21 | – | NCTC8325 | – | – | > 30 µM
O=C(O)c1cn(C2CC2)c2cc(N3CCNCC3)c(F)cc2c1=O | – | ATCC43300 | – | drug-resistant strain | 0.31 µg/mL
Oc1ccccc1-c1nc2ccccc2[nH]1 | broth dilution | ATCC29213 MSSA | – | – | 256 µg/mL
CC1(C)S[C@@H]2[C@H](NC(=O)[C@H](N)c3ccccc3)C(=O)N2[C@H]1C(=O)O | broth dilution | ATCC29213 | – | – | 1 µg/mL
NC[C@@H]1O[C@H](O[C@H]2[C@@H](O)[C@H](O[C@@H]3[C@@H](O)[C@H](N)C[C@H](N)[C@H]3O[C@H]3O[C@H](CN)[C@@H](O)[C@H](O)[C@H]3N)O[C@@H]2CO)[C@H](N)[C@@H](O)[C@@H]1O | – | USA300 | – | – | 5 µg/mL
Fc1cccc(Cl)c1-c1nc2ccccc2[nH]1 | broth dilution | ATCC29213 MSSA | – | – | 64 µg/mL
O=C(O)CN1C(=O)/C(=C/c2ccc(-c3ccc(N(c4ccccc4)c4ccccc4)cc3)cc2)SC1=S | broth dilution | ATCC43300 | – | – | 3.9 µg/mL
Cc1ccc2nc(-c3ccccc3Cl)[nH]c2c1 | broth dilution | ATCC29213 MSSA | – | – | 64 µg/mL
C/C=C(\C)c1cc(OC(=O)c2c(C)c(Cl)c(O)c(Cl)c2O)c(C)c(O)c1C(=O)O | broth dilution | 745524 | – | – | 64 µg/mL
Cc1ccc(C)n1-c1ccc(-c2nnc(-c3ccc(O)cc3)[nH]2)cc1 | broth dilution | ATCC11632 | 18 h | – | 8 µg/mL
c1ccc2[nH]c(-c3ccc4c(c3)OCO4)nc2c1 | broth dilution | ATCC29213 MSSA | – | – | 128 µg/mL
O=C(O)CN1C(=O)/C(=C/c2ccc(-c3ccc(N(c4ccccc4)c4ccccc4)cc3)c3ccccc23)SC1=S | broth dilution | ATCC43300 | – | – | 1000 µg/mL
